Experimental data: ChEMBL document CHEMBL1148166, “30-, 31-, and 32-hydroxybullatacinones: bioactive terminally hydroxylated annonaceous acetogenins from Annona bullata” (J Nat Prod, 1993)
Converted amounts (≈) assume the structure as drawn.

Tests used:
[1] = system: HT-29; assay: Cytotoxicity against human HT-29 cells; assay type: functional
[2] = (§1) Toxicity in brine shrimp; assay type: organism-based; settings: artemia, in vivo
Procedure, shortened: (§2)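 Lethality read-out in brine shrimp larvae (BST), used routinely to screen extracts, fractions and isolated compounds.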

[3] = system: A549; assay: Cytotoxicity against human A549 cells; assay type: functional; settings: for EC50: Homo sapiens, A549, read-out: ED50 (the source's name)
[4] = system: MCF7; assay: Cytotoxicity against human MCF7 cells; assay type: functional; settings: for EC50: Homo sapiens, MCF7, read-out: ED50 (the source's name)
[5] = system: Artemia; assay: as §1; assay type: organism-based; settings: in vivo; procedure, shortened: as §2

Structure (SMILES) | ED50 [1] | LC50 [2] [µg/mL] | ED50 [3] | ED50 [4] [×10⁻⁴ ug/ml] | LC50 [5] [×10⁻² ug/ml] | EC50 [3] [µg/mL] | EC50 [4] [µg/mL]
CCCC(O)CCCCCC[C@H](O)[C@H]1CC[C@H]([C@H]2CC[C@H]([C@H](O)CCCCCCCCCCC3CC(CC(C)=O)C(=O)O3)O2)O1 (mixture of isomers) | 1.09 ×10⁻¹² ug/ml | 0.158 | 3.29 ×10⁻¹¹ ug/ml | 7.63 |  |  | 
CCC(O)CCCCCCC[C@H](O)[C@H]1CC[C@H]([C@H]2CC[C@H]([C@H](O)CCCCCCCCCCC3CC(CC(C)=O)C(=O)O3)O2)O1 (mixture of isomers) | <1 ×10⁻¹² ug/ml |  |  |  | 4.67 | 0.00125 | 0.161
CCCCC(O)CCCCC[C@H](O)[C@H]1CC[C@H]([C@H]2CC[C@H]([C@H](O)CCCCCCCCCCC3CC(CC(C)=O)C(=O)O3)O2)O1 (mixture of isomers) | <1 ×10⁻¹² ug/ml |  | 1.66 ×10⁻⁹ ug/ml |  | 4.05 |  | 0.105
CCCCCCCCCC[C@H](O)[C@H]1CC[C@H]([C@H]2CC[C@H]([C@H](O)CCCCCCCCCCC3CC(CC(C)=O)C(=O)O3)O2)O1 (mixture of isomers) | 1.19 ×10⁻⁶ ug/ml | 0.0054 |  |  |  | 0.00218 | 12.2
COc1cccc2c1C(=O)c1c(O)c3c(c(O)c1C2=O)C[C@@](O)(C(=O)CO)C[C@@H]3O[C@H]1C[C@H](N)[C@H](O)[C@H](C)O1 [DOXORUBICIN] | 3.32 ×10⁻⁴ ug/ml |  | 1.98 ×10⁻⁴ ug/ml |  |  |  | 0.00202 (≈ 3.72 nM)
